TRPN1 ag: activates the zebrafish TRPN1 channel. HEK293 zebrafish TRPN1-YFP, Fluo-8 calcium fluorescence; 100% = response to 87 µM carbachol. activation, % at 3 µM. 220,000 compounds, 0.18% hits;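 active = activation above its plate's cutoff, the mean activation of test wells on that plate plus 3 SD, cut at about 19% in these data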;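 note: 0% = DMSO alone and 100% = 87 µM carbachol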
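Material: zebrafish TRPN1-YFP in HEK293 cells; Doses: single test compound dose, 3 µM nominal, 0.3% DMSO; Timing: dye loading 1 h at 37 °C, then 30 min room temperature; Technique: intracellular calcium fluorescence with Fluo-8; Benchmarks: high carbachol 87 µM, low DMSO alone.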
OXTR ag: agonists of human oxytocin receptor. P30559. CHO-OTR cells, Fluo-8 calcium fluorescence; normalized: DMSO 0%, oxytocin 100%. activation, % at 3 µM. 320,000 compounds, 0.32% hits. AID 2435;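 active = activation above the mean of all tested compounds plus 3 SD, cutoff set per screening run, cut at about 20% in these data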;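 note: peak over basal fluorescence ratio from a 100 s FLIPR kinetic read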
TRPML3 agonist: activates the human TRPML3 channel; 220,000 compounds, 0.29% hits; Q8TDD5; activation, % at 3 µM; HEK293 TRPML3-YFP, Fluo-8 calcium fluorescence; 100% = the carbachol control signal;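 active = activation above its plate's cutoff, the mean activation of the plate's test wells plus 3 SD, cut at about 12% in these data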;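 note: 0% = DMSO only wells and 100% = carbachol wells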
Target sequence (Q8TDD5 whole entry, looked up): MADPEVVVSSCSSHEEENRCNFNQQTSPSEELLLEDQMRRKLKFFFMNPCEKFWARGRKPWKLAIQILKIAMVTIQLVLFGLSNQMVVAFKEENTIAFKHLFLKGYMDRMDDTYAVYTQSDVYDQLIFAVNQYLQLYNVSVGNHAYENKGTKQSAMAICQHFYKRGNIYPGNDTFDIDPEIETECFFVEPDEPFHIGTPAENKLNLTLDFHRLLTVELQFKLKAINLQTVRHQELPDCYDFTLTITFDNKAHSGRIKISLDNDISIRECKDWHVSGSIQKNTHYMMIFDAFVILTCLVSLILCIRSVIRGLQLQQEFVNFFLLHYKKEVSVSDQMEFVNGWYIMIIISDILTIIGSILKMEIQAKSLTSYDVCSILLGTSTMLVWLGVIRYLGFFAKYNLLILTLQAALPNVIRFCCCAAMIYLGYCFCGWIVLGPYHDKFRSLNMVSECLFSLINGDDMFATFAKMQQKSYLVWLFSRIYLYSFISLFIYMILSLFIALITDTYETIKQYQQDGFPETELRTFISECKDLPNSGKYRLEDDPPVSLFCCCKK
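Test system: TRPML3-YFP stable HEK293 cells. Doses: single point at 3 µM. Incubation: dye loading 1 h 37 °C then 30 min ambient, 125 s read. Signal: Fluo-8 calcium dye fluorescence, ex 470-495, em 515-575 nm. Measure: percent activation from peak-to-basal fluorescence ratio, scaled between DMSO and carbachol.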
OXTR potentiate: potentiates the human oxytocin receptor response; P30559; CHO-OTR cells, Fluo-8 calcium fluorescence, potentiator mode; 0% = oxytocin EC15, 100% = EC100; activation, % at 3 µM; 320,000 compounds, 0.061% hits;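 active = activation above that plate's cutoff, the mean activation of tested compounds plus 3 SD, cut at about 6.6% in these data, passing the limit was not always enough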;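 note: 100% uses oxytocin at 75 nM as the full agonist control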
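Assay system: CHO-OTR cells, human receptor / Also added: oxytocin at about EC15, sub-maximal agonist stimulus / Dosing: single dose, 3.0 µM nominal final compound concentration / Incubation: 6 min pre-incubation, 100 s read / Technique: Fluo-8 calcium dye fluorescence / Read-out: % activation vs EC15 and EC100 oxytocin / Benchmarks: EC15 oxytocin low, 75 nM oxytocin high / Replicates: singlicate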
V1aR counter: activates human V1a receptor in oxytocin agonist counter-screen; activation, % at 3 µM; CHO-V1R cells, Fluo-8 calcium fluorescence, agonist mode; 0% DMSO, 100% 3 nM vasopressin; P37288; 320,000 compounds, 0.25% hits;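 active = activation above the mean activation of all tested compounds plus 3 SD, per screening run, cut at about 20% in these data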;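 note: signal is peak over basal fluorescence ratio across a 100 second FLIPR read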
OXTR ag confirm: confirmation of human oxytocin receptor agonists; shares compounds with OXTR ag; CHO-OTR cells, Fluo-8 calcium fluorescence, agonist; activation, % at 3 µM; 390 compounds, 20% hits; AID 434963;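 active = mean activation above about 20% derived from the earlier single-dose screen, limit read from the data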;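 note: peak over minimum fluorescence ratio per well during a 100 second FLIPR read; 0% = DMSO alone and 100% = oxytocin high control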
V1aR counter 3x: activates V1a receptor in oxytocin agonist counter-screen; 390 compounds, 10% hits; CHO-V1R cells, Fluo-8 calcium fluorescence; shares compounds with OXTR ag; activation, % at 3 µM; AID 434991;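 active = mean activation over triplicate exceeds the hit threshold set in the earlier primary screen, cut at about 20% in these data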;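 note: peak over basal fluorescence ratio within a 100 second read; 0% = DMSO alone and 100% = 3 nM vasopressin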
Numbers without * were called inactive; nt = no result shown. Compounds with a hit are over-represented: about 0.58% of the library has one in this group of screens.

SMILES | TRPN1 ag | OXTR ag | TRPML3 agonist | OXTR potentiate | V1aR counter | OXTR ag confirm | V1aR counter 3x
CN(CC(=O)Nc1ncn[nH]1)S(=O)(=O)c1ccc(Cl)cc1 | nt | 0 | nt | -4 | 1 | nt | nt
COCCn1c(SCC(=O)NC2(C#N)CCCCC2)nc2ccccc2c1=O | nt | -1 | nt | -6 | 0 | nt | nt
Cc1cc(OCCOCCNCc2ccccc2)ccc1C(C)C | nt | 22* | nt | -15 | 11 | 3 | 1
Cc1c(NC(=O)C(C)c2ccc(CC(C)C)cc2)c(=O)n(-c2ccccc2)n1C (stereo unspecified) | 0 | -2 | 0 | -19 | 0 | nt | nt
Cc1ccc(OCCNc2cc(N3CCN(CCO)CC3)ccc2[N+](=O)[O-])cc1C | 6 | 23* | 1 | -10 | 13 | 4 | 1
COC(=O)c1cccc(NC(=S)NCc2ccc(Cl)cc2)c1 | 15 | 21* | 9 | -13 | 20 | 15 | 11
O=C(CN1C(=O)NC2(CCCCC2)C1=O)N1CCN(S(=O)(=O)c2cccc([N+](=O)[O-])c2)CC1 | nt | 0 | nt | -1 | 1 | nt | nt
O=C(O)c1ccc(N2CCCCCC2)c(N2C(=O)c3ccccc3C2=O)c1 | 0 | 1 | 1 | -11 | 1 | nt | nt
O=C(C1CCCN(S(=O)(=O)c2cc(Cl)ccc2Cl)C1)N1CCCC1 (stereo unspecified) | nt | -1 | nt | -4 | 0 | nt | nt
CCC(C)(C)c1ccc(OC(=O)c2cccnc2Cl)cc1 | nt | -2 | nt | -8 | 2 | nt | nt
O=C(COC(=O)CCC(=O)c1cccs1)Nc1ccccc1C(F)(F)F | nt | 1 | nt | -3 | 1 | nt | nt
CCOc1cc(CNC2CCCC2)cc(Cl)c1OCc1ccc(F)cc1 | 0 | 21* | 1 | -12 | 10 | 6 | 4
CNC[C@H]1Oc2ccc(NC(=O)C3CCCCC3)cc2CC(=O)N([C@H](C)CO)C[C@@H]1C | nt | 2 | nt | -4 | 2 | nt | nt
CCOC(=O)c1[nH]ncc1CN1CCc2ccc(NC(=O)C3CCCO3)cc2C1 (stereo unspecified) | nt | 0 | nt | 1 | 0 | nt | nt
Cc1ccccc1Cn1nnc(C(=O)Nc2cccc(C)c2C)c1N | 9 | 22* | 5 | -7 | 17 | 22* | 14
Cc1cccc2sc(NC(=O)CCNS(=O)(=O)c3cccc4nonc34)nc12 | 3 | 20* | 1 | -12 | 13 | 4 | 3
Brc1ccc2[nH]c3c(N4CCc5ccccc5C4)ncnc3c2c1 | 4 | 24* | 2 | -21 | 10 | 7 | 8
FC(F)(F)c1cccc(-c2nc3nc(Cl)c(Cl)nc3[nH]2)c1 | 32* | 22* | 14* | -25 | 11 | 14 | 10
OC(CNCC1CCCO1)Cn1c2ccc(Cl)cc2c2cc(Cl)ccc21 (stereo unspecified) | 2 | 33* | 1 | -16 | 3 | 14 | 5
COc1ccccc1CNC(=O)COc1ccc(S(=O)(=O)N2CCOCC2)cc1C | nt | 0 | nt | -6 | 0 | nt | nt
Cc1c2ccccc2nc2c(F)c(NC(C)C)c(F)c(F)c12 | 1 | 20* | 1 | -6 | 11 | 51* | 66*
O=C(Oc1ccc(-c2cn3c(n2)SCC3)cc1)c1ccccc1 | 11 | 27* | 3 | -12 | 13 | 9 | 8
O=C(C1CCCCC1)N1CCCc2ccccc21 | 0 | 30* | 0 | -20 | -1 | 5 | 0
CCCCOc1ccc(Cl)cc1Nc1nc(NCCO)nc(N2CCCC2)n1 | nt | 0 | nt | -11 | 1 | nt | nt
COc1cc(C(=O)NCC(=O)OCc2ccc(F)cc2)cc(OC)c1OC | nt | 1 | nt | -9 | 0 | nt | nt
SMILES | TRPN1 ag | OXTR ag | TRPML3 agonist | OXTR potentiate | V1aR counter | OXTR ag confirm | V1aR counter 3x
COc1cccc(C(=O)N(Cc2nc(-c3cccc(C)c3)no2)C(C)C)c1OC | -1 | 1 | -1 | -21 | 1 | nt | nt
CN(c1ccccc1)S(=O)(=O)c1cccc2ccccc12 | nt | -2 | nt | -13 | 0 | nt | nt
Cc1cccc(NC(=O)C2CCN(C(=O)N3CCOc4ccccc43)CC2)c1C | nt | 2 | nt | -6 | 1 | nt | nt
O=C(NC(=S)NNC(=O)[C@H]1C[C@@H]1c1ccccc1)c1ccc(F)cc1 | 15 | 35* | 5 | -19 | 18 | 22* | 39*
COc1ccc(/C=C2\CCc3ccccc3C2=O)cc1Cn1nc(C)cc1C | 0 | 23* | -1 | -16 | 20 | 5 | 3
COc1ccc(/C=C(\C#N)C(=O)N2COCC2(C)C)cc1 | nt | 0 | nt | -13 | 1 | nt | nt
CC(C)CCNC(=O)C1(O)c2ccccc2NC(=O)N1c1ccc(Cl)cc1 (stereo unspecified) | nt | 0 | nt | -20 | 4 | nt | nt
O=C(Nc1cccc(F)c1)Nc1cccc(Cl)c1 | nt | 20* | nt | -25 | 13 | 5 | 6
C=CCCC(=O)NC1CC(C)(C)Cc2c1cnn2-c1ccc(OC)cc1 (stereo unspecified) | nt | -2 | nt | -3 | -1 | nt | nt
CCOC(=O)c1ccc(NS(=O)(=O)c2ccc3c(c2)n(C)c(=O)n3C)cc1 | nt | 30* | nt | -23 | 15 | 4 | 5
CC(C(=O)Nc1cccc(Br)c1)c1ccc([N+](=O)[O-])cc1 (stereo unspecified) | 1 | 5 | 1 | -11 | 9 | nt | nt
COc1ccc(/C=C/C(=O)NC(=S)NNC(=O)c2cccs2)cc1 | 1 | 26* | 1 | -35 | 17 | 6 | 8
O=S(=O)(NC1CCCCC1N1CCN(c2ccccc2F)CC1)c1ccc(Cl)cc1 (stereo unspecified) | nt | -1 | nt | -11 | 0 | nt | nt
CC(C)N(CCNCC(O)COc1ccc(C(C)(C)c2ccccc2)cc1)C(C)C (stereo unspecified) | 3 | 23* | -1 | -24 | 16 | 10 | 4
COc1ccccc1N1CCN(C(=O)C2CCCN(S(=O)(=O)c3ccc(C)cc3)C2)CC1 (stereo unspecified) | nt | 7 | nt | -4 | 9 | nt | nt
COC(=O)c1sc(NC(=S)NC(=O)c2ccccc2C)nc1C | 0 | 28* | 0 | -26 | 10 | 33* | 39*
Cc1cnc(NC(=O)CCCNC(=O)c2ccc(Cl)cc2)s1 | nt | 0 | nt | 0 | -1 | nt | nt
O=C(O)c1ccccc1NS(=O)(=O)c1cccc(-n2sc3ccccc3c2=O)c1 | nt | 0 | nt | -7 | 3 | nt | nt
COC(=O)C1=C(C)N(Cc2ccccc2)C(=NCCc2c[nH]c3ccccc23)N[C@H]1c1cccc(F)c1 | nt | 22* | nt | -9 | 11 | 7 | 4
